The values that follow come from ChEMBL document CHEMBL1148435, “N,N-dialkyl-4-[(8-azabicyclo[3.2.1]-oct-3-ylidene)phenylmethyl]benzamides, potent, selective delta opioid agonists” (Bioorg Med Chem Lett, 2004).

Test [1] deals with T1, Delta-type opioid receptor (Homo sapiens, UniProt P41143). The test is described as follows: Efficacy relative to stimulation of [35S]GTP-gamma-S, binding by SNC80 was calculated for human delta opioid receptor. The format is functional.
Test [2] has as its target T1, Delta-type opioid receptor. Put plainly: Effective concentration against stimulation of [35S]GTP-gamma-S, binding in CHO cells transfected with the human opioid receptor delta 1. The format is functional, cell-based. The method, boiled down: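 Agonist function was read as compound-stimulated [35S]GTPγS binding in CHO cells transfected with the human δ opioid receptor. The method was adapted from one used for bradykinin receptor signal transduction.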
A general note: GTPγS resists hydrolysis and so accumulates on activated G proteins.

The target of another test is Mu-type opioid receptor (Homo sapiens, UniProt P35372). Put plainly: Binding affinity for mu opioid receptor.
Mu-type opioid receptor, sequence (P35372 whole entry): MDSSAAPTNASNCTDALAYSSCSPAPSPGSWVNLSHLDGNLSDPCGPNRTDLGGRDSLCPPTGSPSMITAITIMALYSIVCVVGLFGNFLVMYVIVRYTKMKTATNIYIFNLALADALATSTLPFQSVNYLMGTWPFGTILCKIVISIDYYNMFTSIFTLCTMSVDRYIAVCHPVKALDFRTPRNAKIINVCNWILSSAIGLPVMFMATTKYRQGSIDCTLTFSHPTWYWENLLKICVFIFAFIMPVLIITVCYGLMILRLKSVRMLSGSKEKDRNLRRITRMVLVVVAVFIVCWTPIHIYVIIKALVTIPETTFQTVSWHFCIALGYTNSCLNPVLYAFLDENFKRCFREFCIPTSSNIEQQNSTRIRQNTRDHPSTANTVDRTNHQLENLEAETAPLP
The target of test [3] is T1, Delta-type opioid receptor. Put plainly: Binding affinity for delta opioid receptor.
For a further test, the system named is Mus musculus. Put plainly: Antinociceptive activity was assessed using the mouse abdominal irritant test (MAIT), at a dose of 150 uM/Kg (po). The format is functional, Abdomen. The gist of the method: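 Mice were dosed orally, 15 mice per compound, in the abdominal irritant test for antinociception, and watched for convulsions.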

T1 sequence (P41143 whole entry): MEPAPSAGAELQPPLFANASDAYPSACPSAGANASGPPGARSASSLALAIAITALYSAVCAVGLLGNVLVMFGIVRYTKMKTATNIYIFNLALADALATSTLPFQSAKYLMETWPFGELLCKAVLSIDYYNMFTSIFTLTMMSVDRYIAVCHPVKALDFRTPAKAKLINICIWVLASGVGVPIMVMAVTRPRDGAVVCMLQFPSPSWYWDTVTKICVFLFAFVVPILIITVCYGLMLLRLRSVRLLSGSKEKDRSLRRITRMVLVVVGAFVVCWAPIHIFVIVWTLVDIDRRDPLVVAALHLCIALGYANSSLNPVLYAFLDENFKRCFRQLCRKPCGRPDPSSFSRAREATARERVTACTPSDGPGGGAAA

Usually EC50 stands for the concentration at which the effect is half-maximal. As a reminder, the Ki is the equilibrium dissociation constant of an inhibitor or competing ligand from its target. One may read the Inhibition as the drop in the measured response relative to a control, in per cent. High values mean strong suppression, low ones little suppression. For `CCN(CC)C(=O)c1ccc(/C(=C2\C[C@H]3CC[C@@H](C2)N3C)c2ccccc2)cc1`, the Relative efficacy in test [1] is 0.87. In addition, in test [2], the EC50 came out at 153 nM. Also, the Ki came to 2910 nM on Mu-type opioid receptor and 5.7 nM in test [3]. In the test with Mus musculus, this compound returned an Inhibition of 80%.
The corresponding values for `CCN(CC)C(=O)c1ccc(C(=C2CC3CCC(C2)N3)c2ccc(O)cc2)cc1` are 0.96, 5 nM, 442 nM, 0.58 nM and 26.7%.
The corresponding values for `CCN(CC)C(=O)c1ccc(/C(=C2\C[C@H]3CC[C@@H](C2)N3)c2ccccc2)cc1` are 1.02, 1.8 nM, 855 nM, 0.023 nM and 86.7%.
Taken in the same sequence, the figures for `CCN(CC)C(=O)c1ccc(/C(=C2/C[C@H]3CC[C@@H](C2)N3CCc2ccccc2)c2ccccc2)cc1` were 0.88, 1390 nM, 317 nM, 42.1 nM and 90%.
For `CCN(CC)C(=O)c1ccc(C(=C2CC3CCC(C2)N3CCCc2ccccc2)c2ccccc2)cc1`, the Relative efficacy in test [1] was 0.88. Further, the 50% effective concentration (EC50) in test [2] is 112 nM. The values for the Ki (on Mu-type opioid receptor; in test [3]) were 104 nM and 0.56 nM, respectively. The Inhibition in the test with Mus musculus came out at 13.3%.
Take `C=CCN1[C@@H]2CC[C@H]1C/C(=C(\c1ccccc1)c1ccc(C(=O)N(CC)CC)cc1)C2`: the Relative efficacy in test [1] is 1.05. Also, a half-maximal response in test [2] (EC50) required 0.5 nM. Further, the inhibition constant Ki at Mu-type opioid receptor was 322 nM; in test [3], 0.025 nM. The Inhibition in the test on Mus musculus amounted to 100%.
Regarding `CCN(CC)C(=O)c1ccc(C(=C2CC3CCC(C2)N3CCc2cccs2)c2ccccc2)cc1`, the Relative efficacy in test [1] was 0.78. For the same compound, the EC50 in test [2] worked out at 1350 nM. Moreover, the results for the Ki (on Mu-type opioid receptor; in test [3]) were 1280 nM and 13.1 nM, respectively.
In the case of `COCCN(CCOC)C(=O)c1ccc(C(=C2CC3CCC(C2)N3CCc2ccccc2)c2ccccc2)cc1`, the Relative efficacy in test [1] was 0.71. This compound also returned a concentration for a half-maximal effect (EC50) in test [2] of 403 nM. Also, the Ki on Mu-type opioid receptor was 294 nM; in test [3] it was 16.6 nM.
Turning to `C=CCN1[C@@H]2CC[C@H]1C/C(=C(/c1ccccc1)c1ccc(C(=O)N(CC)CC)cc1)C2`, the Relative efficacy in test [1] was 0.83. In test [2], this compound had a 50% effective concentration (EC50) of 177 nM. The results for the inhibition constant (Ki) (at Mu-type opioid receptor; in test [3]) were 4400 nM and 0.32 nM, respectively. In the test on Mus musculus, this compound yielded an Inhibition of 100%.
Consider `O=C(c1ccc(C(=C2CC3CCC(C2)N3CCc2ccccc2)c2ccccc2)cc1)N1CCOCC1`, for which, in test [1], the Relative efficacy was 0.76. The EC50 in test [2] was determined as 350 nM. In addition, the inhibition constant (Ki) was 237 nM at Mu-type opioid receptor and 35.2 nM in test [3].
For the compound `CCN(CC)C(=O)c1ccc(C(=C2CC3CCC(C2)N3CCc2ccc(F)cc2)c2ccccc2)cc1`, in test [1], the Relative efficacy is 0.76. Also, in test [2], the midpoint of the response, the EC50, lay at 27 nM. Besides, the inhibition constant (Ki) on Mu-type opioid receptor turned out to be 393 nM; in test [3] it was 2.62 nM. The same compound gave an Inhibition in the test on Mus musculus of 26.7%.
Turning to `C=C(C)CN(CC)C(=O)c1ccc(/C(=C2\C[C@H]3CC[C@@H](C2)N3CCc2ccccc2)c2ccccc2)cc1`, the Relative efficacy in test [1] is 0.9. In addition, the concentration for a half-maximal effect (EC50) in test [2] is 1080 nM. Besides, the Ki is 229 nM on Mu-type opioid receptor and 2.94 nM in test [3]. Also, the Inhibition in the test with Mus musculus is on record as 33%.
In the case of `CCCN1C2CCC1CC(=C(c1ccccc1)c1ccc(C(=O)N(CC)CC)cc1)C2`, in test [1], the Relative efficacy was 0.87. In test [2], this compound showed an EC50 of 43 nM. Also, the Ki is 289 nM on Mu-type opioid receptor and 0.39 nM in test [3]. Also, the Inhibition with Mus musculus came out at 93.3%.
`CCN(CC)C(=O)c1ccc(/C(=C2/C[C@H]3CC[C@@H](C2)N3)c2ccccc2)cc1`: the Relative efficacy in test [1] was 1. Also, the EC50 in test [2] came out at 53 nM. Further, the Ki was 2310 nM at Mu-type opioid receptor and 0.36 nM in test [3]. Further, the Inhibition with Mus musculus is reported as 86.7%.
For the compound `CCN(CC)C(=O)c1ccc(C(=C2CC3CCC(C2)N3C)c2ccc(O)cc2)cc1`, the Relative efficacy in test [1] is 0.86. The compound further displayed a concentration for a half-maximal effect (EC50) in test [2] of 9 nM. The inhibition constant Ki at Mu-type opioid receptor was 194 nM; in test [3] it was 1.89 nM.
On to `CCN(CC)C(=O)c1ccc(/C(=C2\C[C@H]3CC[C@@H](C2)N3CCc2ccccc2)c2ccccc2)cc1`, for which, in test [1], the Relative efficacy is 0.82. Moreover, it took 34 nM to reach a half-maximal effect in test [2] (EC50). Besides, the Ki at Mu-type opioid receptor was 72.3 nM; in test [3] it was 0.24 nM. Also, the Inhibition in the test on Mus musculus amounted to 100%.
For the compound `CCN(CC)C(=O)c1ccc(C(=C2CC3CCC(C2)N3C)c2ccc(OC)cc2)cc1`, in test [1], the Relative efficacy is 0.85. The midpoint of the response in test [2], the EC50, lay at 27 nM. Further, the Ki on Mu-type opioid receptor was 1500 nM; in test [3], 3.5 nM.
The corresponding values for `CCN(CC)C(=O)c1ccc(C(=C2CC3CCC(C2)N3CCOc2ccccc2)c2ccccc2)cc1` are 0.84, 623 nM, 630 nM and 0.38 nM.
In the case of `CCN(CC)C(=O)c1ccc(C(=C2CC3CCC(C2)N3C)c2cccc(O)c2)cc1`, the Relative efficacy in test [1] is 0.87. Further, in test [2], the 50% effective concentration (EC50) amounted to 3 nM. The inhibition constant (Ki) was 727 nM on Mu-type opioid receptor and 0.6 nM in test [3].
In the case of `CC1CCCC(C)N1C(=O)c1ccc(/C(=C2\C[C@H]3CC[C@@H](C2)N3CCc2ccccc2)c2ccccc2)cc1` (stereo partly specified), a half-maximal response in test [2] (EC50) required 10000 nM. The inhibitory constant (Ki) worked out at 571 nM at Mu-type opioid receptor and 11 nM in test [3].
On to `CCN(CC)C(=O)c1ccc(C(=C2CC3CCC(C2)N3CCC2CCCCC2)c2ccccc2)cc1`, for which, in test [1], the Relative efficacy is 0.92. In addition, in test [2], the EC50 was determined as 228 nM. In addition, the Ki amounted to 451 nM on Mu-type opioid receptor and 1.36 nM in test [3].
Taken in the same sequence, the figures for `CCCN(CCC)C(=O)c1ccc(C(=C2CC3CCC(C2)N3CCc2ccccc2)c2ccccc2)cc1` were 0.82, 3560 nM, 644 nM and 7.39 nM.
Taken in the same sequence, the figures for `O=C(c1ccc(C(=C2CC3CCC(C2)N3CCc2ccccc2)c2ccccc2)cc1)N1CCCC1` were 0.86, 1460 nM, 276 nM and 24.1 nM.
Taken in the same sequence, the figures for `CCN(CC)C(=O)c1ccc(C(=C2CC3CCC(C2)N3C)c2cccc(OC)c2)cc1` were 0.87, 65 nM, 693 nM and 5.9 nM.
On to `CCN(CC)C(=O)c1ccc(/C(=C2/C[C@H]3CC[C@@H](C2)N3C)c2ccccc2)cc1`, for which, in test [1], the Relative efficacy is 0.85. Also, the EC50 in test [2] was determined as 149 nM. The inhibition constant Ki at Mu-type opioid receptor was 9730 nM; in test [3], 4.5 nM. Moreover, in the test with Mus musculus, the Inhibition is on record as 90%.
As to `CCN(CC)C(=O)c1ccc(C(=C2CC3CCC(C2)N3CCc2c[nH]c3ccccc23)c2ccccc2)cc1`, the Relative efficacy in test [1] is 0.91. In test [2], this compound displayed an EC50 of 16 nM. Besides, the results for the Ki (at Mu-type opioid receptor; in test [3]) were 337 nM and 3.48 nM, respectively.
For `CCN(CCO)C(=O)c1ccc(C(=C2CC3CCC(C2)N3CCc2ccccc2)c2ccccc2)cc1`, the Relative efficacy in test [1] is 0.77. Besides, a half-maximal effect in test [2] (EC50) was put at 548 nM. Further, the Ki came to 291 nM at Mu-type opioid receptor and 3.2 nM in test [3].
As for `CCN(CC)C(=O)c1ccc(C(=C2CC3CCC(C2)N3CC(=O)c2ccccc2)c2ccccc2)cc1`, in test [1], the Relative efficacy is 0.68. This compound displayed an EC50 in test [2] of 173 nM. Besides, the values for the inhibition constant (Ki) (on Mu-type opioid receptor; in test [3]) were 9640 nM and 6.31 nM, respectively.
The corresponding values for `CC(C)N(C(=O)c1ccc(C(=C2CC3CCC(C2)N3CCc2ccccc2)c2ccccc2)cc1)C(C)C` are 0.92, 5040 nM, 103 nM and 49 nM.
Turning to `CCN(CC)C(=O)c1ccc(C(=C2CC3CCC(C2)N3CCc2ccccc2)c2cccc(OC)c2)cc1`, in test [1], the Relative efficacy was 0.8. The compound further registered a concentration for a half-maximal effect (EC50) in test [2] of 218 nM. For the same compound, the Ki was 417 nM on Mu-type opioid receptor and 1.36 nM in test [3].
`CCN(CC)C(=O)c1ccc(C(=C2CC3CCC(C2)N3Cc2ccc3c(c2)OCO3)c2ccccc2)cc1` returned an EC50 in test [2] of 0.2 nM. For the same compound, the Ki at Mu-type opioid receptor is 22.4 nM; in test [3], 0.01 nM. The Inhibition in the test on Mus musculus is listed as 40%.
